We go through five molecules from ChEMBL document CHEMBL1123678, “Octahydropyrazino[2',3':3,4]pyrido[1,2-a]indoles. A new class of potent antihypertensive agents” (1987).

In assay [1] the test system is Rattus norvegicus. In words: Antihypertensive activity was determined in cannulated spontaneously hypertensive rats(SHR) and maximum decrease of mean arterial blood pressure (MABP) at 1 mg/kg oral dose. The assay is classed as functional, Artery. The procedure, abridged:
(§1)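 Cannulated SHR given compound by gastric gavage in 0.5% methylcellulose (5 mL/kg), doses 0.1–50 mg/kg, 4–8 animals per dose, after 1-h equilibration. MABP recorded for 4 h; maximal % decrease reported with time to peak effect. Significance by two-way analysis of variance.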

Assay [2] concerns Rattus norvegicus. The experiment in a line: Vasopressor responses to epinephrine as a measure of the alpha-1-adrenoceptor blocking activity at 10 mg/kg administered orally was reported to be reveresed. The assay is classed as functional, organism-based. The arrangement: dose 10 mg/kg.
Assay [3] has as its system Rattus norvegicus. The experiment in a line: Vasopressor responses to epinephrine as a measure of the alpha-1-adrenoceptor blocking activity at 1 mg/kg administered orally was reported to be reveresed. Type of assay: functional, organism-based. The arrangement: dose 1 mg/kg.
Assay [4] relates to Rattus norvegicus. The experiment in a line: Vasopressor responses to epinephrine as a measure of the alpha-1-adrenoceptor blocking activity at 5 mg/kg administered orally was reported to be reveresed. The assay is classed as functional, organism-based. Also on record: dose 5 mg/kg.
Assay [5] relates to Rattus norvegicus. In words: Antihypertensive activity was determined in cannulated spontaneously hypertensive rats(SHR) and maximum decrease of mean arterial blood pressure (MABP) at 10 mg/kg oral dose. The assay is classed as functional, Artery. Put shortly: as §1
Assay [6] relates to Rattus norvegicus. The experiment in a line: Antihypertensive activity was determined in cannulated spontaneously hypertensive rats(SHR) and maximum decrease of mean arterial blood pressure (MABP) at 5 mg/kg oral dose. Type of assay: functional, Artery. The procedure, abridged: as §1
In assay [7] the test system is Rattus norvegicus. In words: Antihypertensive activity was determined in cannulated spontaneously hypertensive rats(SHR) and marked bradycardia was reported at a dose of 10 mg/kg. Also on record: dose 10 mg/kg. The assay is classed as functional, organism-based.
The subject of assay [8] is Rattus norvegicus. In words: Antihypertensive activity was determined in cannulated spontaneously hypertensive rats(SHR) and marked bradycardia was reported at a dose of 5 mg/kg. The assay is classed as functional, organism-based. Also on record: dose 5 mg/kg.
For assay [9], the system named is Rattus norvegicus. The experiment in a line: Antihypertensive activity was determined in cannulated spontaneously hypertensive rats(SHR) and maximum decrease of mean arterial blood pressure (MABP) at 50 mg/kg oral dose. The assay is classed as functional, Artery. Put shortly: as §1
Assay [10] deals with Rattus norvegicus. The experiment in a line: Antihypertensive activity was determined in cannulated spontaneously hypertensive rats(SHR) and maximum decrease of mean arterial blood pressure (MABP) at 0.5 mg/kg oral dose. The assay is classed as functional, Artery. The procedure, abridged:
as §1

Assay [11] relates to Rattus norvegicus. The experiment in a line: Antihypertensive activity was determined in cannulated spontaneously hypertensive rats(SHR) and marked bradycardia was reported at a dose of 50 mg/kg. The assay is classed as functional, organism-based. Also on record: dose 50 mg/kg.
Assay [12] concerns Rattus norvegicus. In words: Vasopressor responses to epinephrine as a measure of the alpha-1-adrenoceptor blocking activity at 0.5 mg/kg administered orally was reported to be antagonized. The assay is classed as functional, organism-based. The arrangement: dose 0.5 mg/kg.
Assay [13] has as its system Rattus norvegicus. The experiment in a line: Vasopressor responses to epinephrine as a measure of the alpha-1-adrenoceptor blocking activity at 10 mg/kg administered orally was reported to be antagonized. Also on record: dose 10 mg/kg. The assay is classed as functional, organism-based.
For assay [14], the system named is Rattus norvegicus. The experiment in a line: Antagonism of vasopressor responses to epinephrine as a measure of the alpha-1-adrenoceptor blocking activity at 50 mg/kg administered orally was reported to be reversed. Type of assay: functional, organism-based. The arrangement: dose 50 mg/kg.
In assay [15] the test system is Rattus norvegicus. The experiment in a line: Antihypertensive activity was determined in cannulated spontaneously hypertensive rats(SHR) and heart rate response was reported to reduce by 10-25% after 4 hr at a peroral dose of 10 mg/kg. Type of assay: functional, organism-based. The arrangement: dose 10 mg/kg.
Assay [16] concerns Rattus norvegicus. In words: Antagonism of vasopressor responses to epinephrine as a measure of the alpha-1-adrenoceptor blocking activity at 10 mg/kg administered orally was reported to have no change. Type of assay: functional, organism-based. Also on record: dose 10 mg/kg.

Activity calls are given as the source filed them. No cut-off for these calls is given here.

As to `CCN1CCN(CC)[C@H]2c3c(C)c4ccccc4n3CC[C@@H]21.Cl.Cl`, the “Decrease in MABP” value is on record as 14% in assay [1], 32% in [5] and 28% in assay [6]. Besides, the Activity result in assay [2], in assay [3] and in [4] was “Vasopressor response reveresed” in each case. Further, the HR result in assay [7] and in assay [8] was “Heart rate response was reported to be reduce by 10-25% after 4 hr at a dose of 25 mg/kg” each time.

As for `CCN1CCN(C(C)C)C2CCn3c(c(C)c4cc(OC)ccc43)C21.Cl.Cl` (stereo not given), the results for the “Decrease in MABP” value in assay [9], in assay [10] and in assay [6] were 43%, 8% and 33%, respectively. In addition, the HR entry in assay [11] was “Heart rate response was reported to reduce by 10-25% after 4 hr at a peroral dose of 5.0 mg/kg”. In addition, the Activity result in assay [12] is on record as “Vasopressor response antagonized”.

On to `Cc1c2n(c3ccccc13)CCC1C2NCCN1C(C)C.Cl.Cl` (stereo not given), for which the Activity result in assay [13] is “Vasopressor response antagonized”. In assay [5], the “Decrease in MABP” value is 12%.

For `CCN1CCN(CCOc2ccccc2)C2CCn3c(c(C)c4ccccc43)C21.Cl.Cl` (stereo not given), in [9], the “Decrease in MABP” value worked out at 22%. Also, the Activity result in [14] is “Antagonism reversed”.

Turning to `CCN1CCNC2CCn3c(c(C)c4ccccc43)C21` (stereo not given), the HR entry in [15] is “Heart rate response was reported to reduce by 10-25% after 4 hr at a peroral dose of 10 mg/kg”. The outcome in assay [16] was inactive. In addition, the “Decrease in MABP” value in assay [5] came to 14%.
